Reference: ChEMBL document CHEMBL1133520, “Design, synthesis, and biological evaluation of potent and selective amidino bicyclic factor Xa inhibitors” (J Med Chem, 2000)
Values joined by “and” are separate entries in the source; they are usually repeats but may differ in a detail not shown here. Identical values can stand only once.

Key:
[1] = biological target: Serine protease 1 (Homo sapiens, UniProt P07477); assay: Binding affinity against human trypsin
In short: (§1)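 Human purified enzymes in 0.1 M sodium phosphate, 0.2 M NaCl, 0.5% PEG 6000, pH 7.4. Inhibitor at 0.00316–10 μM in 8 half-log steps. Substrate S2222 for fXa and trypsin, S2366 for thrombin. Hydrolysis rate read at 405 nm over 30 min, with uninhibited controls. Ki calculated from % activity, Km and substrate concentration. Run in duplicate against internal standards.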

[2] = biological target: Coagulation factor X (Homo sapiens, UniProt P00742); assay: Binding affinity against human coagulation factor X
[3] = biological target: Prothrombin (Homo sapiens, UniProt P00734); assay: Binding affinity against human thrombin; in short: as §1
[4] = Distribution volume at steady state in dog; type: ADME, organism-based, Canis lupus familiaris; conditions: in vivo, read-out: Vdss
In short: (§2)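 Given intravenously (rabbit: 10 mg/kg/h infusion over 60 min; dog: iv). Plasma protein-precipitated with acetonitrile; quantitation limit 5 nM. Noncompartmental fit. Half-life by nonlinear regression, AUC by trapezoidal rule. Clearance = dose/AUC0→∞. Vdss = Cl × MRT, with MRT = AUMC/AUC.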

[5] = plasma clearance in dog; type: ADME, organism-based, Canis lupus familiaris; in short: as §2
[6] = (§3) Half life period of the compound; type: ADME; in short: as §2
[7] = Cmax values of the compound; type: ADME, organism-based; conditions: in vivo; in short: as §2
[8] = organism: Oryctolagus cuniculus; assay: Tested for inhibition of thrombus formation using arterio-venous shunt device in rabbit; type: functional
In short: (§4)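 Rabbit arteriovenous shunt containing silk thread; blood circulated 40 min, then the thread and thrombus were weighed. Compound or saline vehicle infused iv via jugular vein from 1 h before circulation through the end (100 min total). Percent inhibition of thrombus weight per treatment group; ID50 estimated by linear regression.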

[9] = biological target: T1, Coagulation factor X (Oryctolagus cuniculus, UniProt O19045); assay: Binding affinity against fXa from rabbit purified enzyme
T1 sequence (O19045 whole entry): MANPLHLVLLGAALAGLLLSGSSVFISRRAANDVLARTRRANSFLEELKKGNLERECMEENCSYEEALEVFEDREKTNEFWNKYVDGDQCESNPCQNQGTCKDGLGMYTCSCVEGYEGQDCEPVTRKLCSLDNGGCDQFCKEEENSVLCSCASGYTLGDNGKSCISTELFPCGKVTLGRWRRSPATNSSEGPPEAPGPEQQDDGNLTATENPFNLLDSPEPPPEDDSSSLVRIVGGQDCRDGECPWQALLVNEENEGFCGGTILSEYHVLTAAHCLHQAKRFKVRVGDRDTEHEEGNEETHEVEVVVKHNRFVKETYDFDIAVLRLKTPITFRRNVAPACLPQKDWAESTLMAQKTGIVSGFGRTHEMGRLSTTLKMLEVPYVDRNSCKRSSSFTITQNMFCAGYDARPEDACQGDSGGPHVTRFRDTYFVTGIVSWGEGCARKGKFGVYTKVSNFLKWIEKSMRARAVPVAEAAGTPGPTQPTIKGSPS

[10] = as §3; type: ADME; in short: as §2; remark: listed apart in the source
[11] = biological target: T1, Coagulation factor X; assay: Binding affinity against Coagulation factor X from rabbit purified enzyme
[12] = system: Oryctolagus cuniculus; assay: Tested for inhibition of thrombus formation using arterio-venous shunt device in rabbit at 0.008-1 mg/kg/h; type: functional; in short: as §4
[13] = plasma clearance in rabbit
[14] = organism: Oryctolagus cuniculus; assay: Distribution volume at steady state in rabbit; conditions: in vivo, read-out: Vdss

Chain of Coagulation factor X (Homo sapiens, UniProt P00742) (P00742 41-179 limits assumed): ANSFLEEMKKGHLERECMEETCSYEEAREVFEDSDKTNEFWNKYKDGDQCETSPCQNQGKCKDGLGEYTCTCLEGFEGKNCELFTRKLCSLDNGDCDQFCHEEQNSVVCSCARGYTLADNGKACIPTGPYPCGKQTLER
Chain of Coagulation factor X (Homo sapiens, UniProt P00742) (P00742 235-488 limits assumed): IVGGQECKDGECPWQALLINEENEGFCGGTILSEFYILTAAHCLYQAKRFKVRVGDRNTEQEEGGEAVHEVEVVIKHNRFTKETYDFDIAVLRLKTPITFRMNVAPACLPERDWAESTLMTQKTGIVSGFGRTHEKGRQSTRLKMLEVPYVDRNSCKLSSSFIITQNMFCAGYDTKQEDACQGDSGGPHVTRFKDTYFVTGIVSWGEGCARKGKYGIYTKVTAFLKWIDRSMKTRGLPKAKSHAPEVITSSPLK
Chain of Serine protease 1 (P07477 whole entry): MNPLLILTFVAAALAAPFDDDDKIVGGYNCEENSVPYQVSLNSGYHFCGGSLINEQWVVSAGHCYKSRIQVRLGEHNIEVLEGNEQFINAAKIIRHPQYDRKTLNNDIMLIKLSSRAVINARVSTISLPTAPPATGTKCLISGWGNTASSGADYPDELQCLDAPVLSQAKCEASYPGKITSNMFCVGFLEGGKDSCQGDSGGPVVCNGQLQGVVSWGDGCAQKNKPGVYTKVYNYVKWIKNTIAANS

SMILES	Ki [1] [nM]	Ki [2]	Ki [3]	further results
N=C(N)c1ccc2cnn(CC(=O)Nc3ccc(-c4ccccc4S(N)(=O)=O)cn3)c2c1	41	3.1 nM	6800 nM	
N=C(N)c1ccc2[nH]cc(CC(=O)Nc3ccc(-c4ccccc4S(N)(=O)=O)cc3F)c2c1	270	3.1 nM	2100 nM	Vd [4]: 0.87 L/kg; clearance [5]: 18.3 mL/min/kg; half-life [6]: 150 min; Cmax [7]: 1630 nM
N=C(N)c1ccc2c(c1)ncn2CC(=O)c1ccc(-c2ccccc2)cc1			> 21000 nM	
CCOC(=O)C(CCc1ccc(C(=N)N)cc1)Cn1cnc2ccc(C(=N)N)cc21 (stereo not drawn)		11900 nM	> 21000 nM	
N=C(N)c1ccc2[nH]cc(CC(=O)Nc3ccc(-c4ccccc4S(N)(=O)=O)cc3)c2c1	160		1600 nM and 900 nM	ID50 [8]: 1.7 µM/h/kg; Vd [4]: 0.38 L/kg; clearance [5]: 20.3 mL/min/kg; half-life [6]: 47.4 min; Ki [9]: 6 nM; Cmax [7]: 1510 nM and 8700 nM; half-life [10]: 73.2 min
N=C(N)c1ccc2[nH]cc(CC(=O)Nc3ccc(-c4ccccc4S(N)(=O)=O)cc3Cl)c2c1	140	0.7 nM	500 nM	ID50 [8]: 0.35 µM/h/kg; Vd [4]: 2.01 L/kg; clearance [5]: 50 mL/min/kg; half-life [6]: 105 min; Cmax [7]: 650 nM; Ki [11]: 0.79 nM
Cc1cc(-c2ccccc2S(N)(=O)=O)ccc1NC(=O)Cc1c[nH]c2ccc(C(=N)N)cc12	340	2.3 nM	1000 nM	
CN(C(=O)Cc1c[nH]c2ccc(C(=N)N)cc12)c1ccc(-c2ccccc2S(N)(=O)=O)cc1	600	41 nM	14000 nM	
N=C(N)c1ccc2[nH]cc(CC(=O)Nc3ccc(-c4ccccc4S(N)(=O)=O)cn3)c2c1	150	0.92 nM and 0.44 nM	2100 nM	ID50 [8]: 0.3 µM/h/kg; Vd [4]: 1.9 L/kg; clearance [5]: 61.7 mL/min/kg; half-life [6]: 24 min; Cmax [7]: 2200 nM; Ki [11]: 0.93 nM
CNS(=O)(=O)c1ccccc1-c1ccc(NC(=O)Cc2c[nH]c3ccc(C(=N)N)cc23)cc1	120	3.4 nM	900 nM	
CN(C)S(=O)(=O)c1ccccc1-c1ccc(NC(=O)Cc2c[nH]c3ccc(C(=N)N)cc23)cc1	390	7 nM	1700 nM	
CCOC(=O)C(CCc1ccc(C(=N)N)cc1)Cn1cnc2cc(C(=N)N)ccc21 (stereo not drawn)		2200 nM	> 21000 nM	
N=C(N)c1ccc2ncn(CC(=O)c3ccc(-c4ccccc4S(N)(=O)=O)cc3)c2c1	300	240 nM	2800 nM	
CCOC(=O)C(CCc1cccc(C(=N)N)c1)Cn1cnc2cc(C(=N)N)ccc21 (stereo not drawn)	220		2000 nM	
N=C(N)c1ccc2c(c1)ncn2CC(=O)Nc1ccc(-c2ccccc2)cc1	> 2500	3900 nM	12500 nM	
N=C(N)c1ccc2c(c1)ncn2CC(=O)Nc1ccc(-c2ccccc2S(N)(=O)=O)cc1	130	400 nM	2700 nM	
N=C(N)c1ccc2[nH]cc(CC(=O)Nc3ccc(-c4ccccc4S(N)(=O)=O)cc3Br)c2c1	120	0.32 nM	200 nM	Vd [4]: 0.67 L/kg; clearance [5]: 22.3 mL/min/kg; half-life [6]: 108 min; Cmax [7]: 1430 nM; Ki [11]: 0.9 nM; ID50 [12]: 0.14 µM/h/kg
CCOC(=O)C(CCc1cccc(C(=N)N)c1)Cn1cnc2ccc(C(=N)N)cc21 (stereo not drawn)	820	700 nM	1900 nM	
N=C(N)c1ccc2[nH]cc(CC(=O)Nc3ccc(-c4ccccc4S(N)(=O)=O)cc3I)c2c1	240	0.6 nM	200 nM	
Cn1cc(CC(=O)Nc2ccc(-c3ccccc3S(N)(=O)=O)cn2)c2cc(C(=N)N)ccc21	1500	89 nM	21000 nM	
CCNS(=O)(=O)c1ccccc1-c1ccc(NC(=O)Cc2c[nH]c3ccc(C(=N)N)cc23)cc1	160	4.1 nM	800 nM	
CCCNS(=O)(=O)c1ccccc1-c1ccc(NC(=O)Cc2c[nH]c3ccc(C(=N)N)cc23)cc1	180	8 nM	400 nM	
N=C(N)c1ccc2ncn(CC(=O)Nc3ccc(-c4ccccc4S(N)(=O)=O)cc3)c2c1	47	2.4 nM	2200 nM	clearance [13]: 73.3 mL/min/kg; Cmax [7]: 3850 nM; Vd [14]: 3.04 L/kg; half-life [10]: 57.6 min
N=C(N)c1ccc2ncn(CC(=O)c3ccc(-c4ccccc4)cc3)c2c1	320	120 nM	1200 nM	
N=C(N)c1ccc2ncn(CC(=O)Nc3ccc(-c4ccccc4)cc3)c2c1	480	220 nM	4700 nM	
N=C(N)c1ccc2c(c1)C(CC(=O)Nc1ccc(-c3ccccc3S(N)(=O)=O)cc1)CN2 (single isomer, unassigned; (+))	140	0.71 nM	1500 nM	
N=C(N)c1ccc2c(c1)C(CC(=O)Nc1ccc(-c3ccccc3S(N)(=O)=O)cc1)CN2 (single isomer, unassigned; (-))	400	52 nM	17000 nM	
